Screening data deposited in PubChem BioAssay by Johns Hopkins Ion Channel Center.
Rows were chosen to be rich in hits. Some 3.5% of all compounds tested hit in one or more screens of this group.
MrgX1 antagonist = human MrgX1 receptor antagonism, primary screen. Q96LB2. MRGX1-HEK293 calcium flux, Fluo-4, BAM8-22 antagonism; hits give low values. B-score at 10 µM. actives 1.3% (n = 310,000);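 active = calcium-response B-score plate-corrected more than 3 library SD below zero, starting fluorescence within 5 deviations, no agonist response on first addition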;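 also: peak minus trough fluorescence over baseline after final BAM8-22 challenge near maximal dose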
Target sequence (Q96LB2 whole entry, looked up): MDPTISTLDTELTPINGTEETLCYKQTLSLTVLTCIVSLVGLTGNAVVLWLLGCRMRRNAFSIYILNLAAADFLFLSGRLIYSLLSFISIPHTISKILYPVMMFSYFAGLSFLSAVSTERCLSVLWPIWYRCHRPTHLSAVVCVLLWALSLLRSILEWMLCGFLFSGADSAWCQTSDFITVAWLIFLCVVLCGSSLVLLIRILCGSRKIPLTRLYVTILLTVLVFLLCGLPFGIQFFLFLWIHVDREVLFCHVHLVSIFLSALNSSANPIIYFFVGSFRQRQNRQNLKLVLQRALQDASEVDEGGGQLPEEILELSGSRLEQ
MrgX1 PAM = human MrgX1 positive allosteric modulation, primary screen | MrgX1-HEK293, Fluo-4 calcium flux, FDSS; hits give high values | Q96LB2 | B-score at 10 µM | actives 0.63% (n = 310,000);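 active = plate-corrected calcium response at least 3 library SD above typical, normal starting fluorescence, not activating the receptor alone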;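 also: compound read alongside a low EC10 to EC30 dose of BAM8-22 agonist; peak minus trough fluorescence over baseline measured at the second addition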
RGS4 block = inhibitors of human RGS4 | P49798 | HEK293 M3R/RGS4 inducible, Fluo-4 calcium flux; hits give high values; triggered by carbachol at its EC20 | B-score at 10 µM | actives 0.45% (n = 310,000) | AID 463165;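 active = B-score, a plate-corrected calcium signal, over three deviations above library mean, with baseline fluorescence within five deviations of library mean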;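 also: RGS4 expression induced by doxycycline in cells with stable M3 receptor; B-score is computed from the integrated fluorescence ratio over baseline after carbachol; higher B-score means a larger calcium signal and so more RGS4 inhibition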
Target sequence (P49798 whole entry, looked up): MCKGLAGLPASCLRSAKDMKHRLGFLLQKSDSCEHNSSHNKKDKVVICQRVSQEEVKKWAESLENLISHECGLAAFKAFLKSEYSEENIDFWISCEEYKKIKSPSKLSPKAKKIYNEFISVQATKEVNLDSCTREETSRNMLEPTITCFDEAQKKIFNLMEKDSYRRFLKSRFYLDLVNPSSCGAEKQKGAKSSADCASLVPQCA
RGS4 pot = RGS4 potentiation or activation; HEK293 M3R/inducible RGS4, carbachol calcium flux Fluo4; hits give low values; B-score at 10 µM; actives 0.92% (n = 310,000); AID 463111;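 active = B-score of the integrated calcium signal more than 4 SD below the library mean, with starting fluorescence not abnormally high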;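 also: negative B-score means reduced calcium response which marks RGS4 activation or potentiation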
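Material: M3R-expressing HEK293 line, RGS4 induced by doxycycline | Schedule: Overnight RGS4 induction, 30 min dye load 37 °C, 20 min compound RT | Measured by: Fluo4 fluorescence kinetic imaging of calcium | Read-out: Integrated calcium ratio converted to B score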
MrgX1 ag = human MrgX1 receptor agonism, primary screen; Q96LB2; MrgX1-HEK293 cells, Fluo-4 calcium fluorescence, agonist mode; hits give high values; B-score at 10 µM; actives 0.44% (n = 310,000); AID 588627;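 active = calcium response B-score plate-corrected fluorescence ratio at least 3 library SD, with starting fluorescence B-score inside 5 SD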
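Material: HEK293 cells stably expressing human MrgX1 receptor | Quantity: 15,000 cells per well | Times: Cells plated overnight, dye loaded 0.5 h 37 °C, 0.5 h room temperature | Measured by: Kinetic Fluo-4 NW fluorescence of intracellular calcium | Control set: Positive and negative controls per plate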
RGS4 block valid = validation of RGS4 inhibitors. shares compounds with RGS4 block. HEK293 M3R/RGS4, carbachol calcium Fluo-4 fluorescence; carbachol added at its EC20; 0 = buffer wells, 100 = carbachol control. calcium response, % at 10 µM. actives 65% (n = 1,700). AID 492999;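 active = duplicate-averaged calcium response above the buffer-only control mean plus 5 SD of those controls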;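 also: integrated fluorescence ratio F max minus min over baseline F0; higher response in RGS4-induced cells means RGS4 inhibition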
RGS4 uninduced = non-induced cell nonspecific activity of RGS4 inhibitors. shares compounds with RGS4 block. HEK293 M3R non-induced, carbachol calcium Fluo-4; submaximal (EC20) carbachol stimulus; buffer wells 0%, carbachol control wells 100%. activity (percent), % at 10 µM. actives 20% (n = 1,900). AID 493000; call rule not given here;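 also: RGS4 induction absent so cells express M3R without RGS4; higher means more calcium signal and flags a non-specific hit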
M3R basal Ca ctr = second RGS4 inhibitor counter-screen in uninduced cells lacking carbachol; shares compounds with RGS4 block; HEK293 M3R/RGS4 non-induced, Fluo-4 calcium, no carbachol; normalised: buffer wells 0%, carbachol wells 100%; calcium response (agonist-mode artifact), % at 10 µM; actives 22% (n = 1,900); AID 493001;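 active = duplicate-averaged calcium rise in uninduced cells above buffer wells' mean plus 5 SD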
* = called active by the depositor.

For O=C(O)CCc1ccc(-c2ccccc2)o1 the results were MrgX1 antagonist inactive, MrgX1 PAM inactive, RGS4 block 5.1*, RGS4 pot inactive, MrgX1 ag inactive, RGS4 block valid 5.0%*, RGS4 uninduced inactive and M3R basal Ca ctr inactive.
c1ccc(CNc2nnnn2-c2ccccc2)cc1 was read as MrgX1 antagonist inactive, MrgX1 PAM inactive, RGS4 block inactive, RGS4 pot inactive and MrgX1 ag inactive.
For COc1ccccc1N1CCN(C(=O)/C=C/c2c(Cl)nc3ccccn23)CC1 the results were MrgX1 antagonist inactive, MrgX1 PAM inactive, RGS4 block inactive, RGS4 pot inactive and MrgX1 ag inactive.
For Cc1ccccc1C(=O)Oc1ccc(Cl)cc1C(=S)N1CCOCC1 the results were MrgX1 antagonist inactive, MrgX1 PAM inactive, RGS4 block inactive, RGS4 pot inactive and MrgX1 ag inactive.
O=Nc1c(-c2ccccc2)cc2ccccn12 was read as MrgX1 antagonist inactive, MrgX1 PAM inactive, RGS4 block inactive, RGS4 pot inactive and MrgX1 ag inactive.
`COc1ccc(Nc2nc(N3CCCC3)nc(N3CCCC3)n2)c(OC)c1` gave MrgX1 antagonist inactive, MrgX1 PAM inactive, RGS4 block inactive, RGS4 pot inactive, MrgX1 ag inactive, RGS4 block valid inactive, RGS4 uninduced inactive and M3R basal Ca ctr inactive.
For CC1C/C(=C/c2ccncc2)C(=O)/C(=C/c2ccncc2)C1 (stereo not drawn) the results were MrgX1 antagonist inactive, MrgX1 PAM 8*, RGS4 block 28*, RGS4 pot inactive, MrgX1 ag inactive, RGS4 block valid 120%*, RGS4 uninduced inactive and M3R basal Ca ctr 7.5%*.
COC(=O)C1CCN(Cc2cc(=O)oc3cc(C)c(Cl)cc23)CC1 was read as MrgX1 antagonist inactive, MrgX1 PAM inactive, RGS4 block 12*, RGS4 pot inactive, MrgX1 ag inactive, RGS4 block valid 16%*, RGS4 uninduced inactive and M3R basal Ca ctr inactive.
O=C(NNS(=O)(=O)c1ccc(F)cc1)c1cccc(O)c1 was read as MrgX1 antagonist inactive, MrgX1 PAM inactive, RGS4 block inactive, RGS4 pot inactive and MrgX1 ag inactive.
For CCOC(=O)/C(=C\c1cccnc1)C(=O)c1cc(C(C)=O)c(Nc2ccccc2)s1 the results were MrgX1 antagonist inactive, MrgX1 PAM inactive, RGS4 block 6.4*, RGS4 pot inactive, MrgX1 ag inactive, RGS4 block valid 42%*, RGS4 uninduced inactive and M3R basal Ca ctr 9.5%*.
Screening CC(=O)c1c(C)oc2c1cc(NS(=O)(=O)c1ccc(C(=O)O)cc1)c1ccccc12 returned MrgX1 antagonist inactive, MrgX1 PAM inactive, RGS4 block inactive, RGS4 pot inactive, MrgX1 ag inactive, RGS4 uninduced inactive and M3R basal Ca ctr inactive.
`CCOC(=O)C(NC(=O)c1ccc(OC)cc1)(OCC1(CC)COC1)C(F)(F)F` (stereo not drawn) gave MrgX1 antagonist inactive, MrgX1 PAM inactive, RGS4 block inactive, RGS4 pot inactive and MrgX1 ag inactive.
CCOCCCn1c(SCC(=O)Nc2oc(C)c3c(C)n[nH]c(=O)c23)nnc1-c1ccncc1 was read as MrgX1 antagonist inactive, MrgX1 PAM inactive, RGS4 block inactive, RGS4 pot inactive and MrgX1 ag inactive.
For Cc1sc2nc3ccc(NCc4ccco4)nn3c(=O)c2c1C the results were MrgX1 antagonist inactive, MrgX1 PAM inactive, RGS4 block 8.3*, RGS4 pot inactive, MrgX1 ag inactive, RGS4 block valid inactive, RGS4 uninduced inactive and M3R basal Ca ctr 16%*.
`Cc1ccc(C(=O)/C=C/C(=O)c2ccc(C)cc2)cc1` gave MrgX1 antagonist inactive, MrgX1 PAM inactive, RGS4 block inactive, RGS4 pot inactive, MrgX1 ag inactive, RGS4 uninduced inactive and M3R basal Ca ctr inactive.
`N#Cc1c(-c2ccccc2)c(-c2ccccc2)nn(CC(=O)NNC(=O)Nc2ccccc2)c1=O` gave MrgX1 antagonist inactive, MrgX1 PAM inactive, RGS4 block inactive, RGS4 pot inactive, MrgX1 ag inactive, RGS4 block valid inactive, RGS4 uninduced inactive and M3R basal Ca ctr inactive.
`CCOc1cccc(-c2c(C(=O)N/N=C/c3ccc(C)s3)nnn2-c2nonc2N)c1` gave MrgX1 antagonist inactive, MrgX1 PAM inactive, RGS4 block inactive, RGS4 pot inactive, MrgX1 ag inactive, RGS4 uninduced inactive and M3R basal Ca ctr inactive.
`O=C(NCc1ccco1)c1cc2nc(-c3ccc4c(c3)OCO4)cc(C(F)(F)F)n2n1` gave MrgX1 antagonist inactive, MrgX1 PAM inactive, RGS4 block 4.7*, RGS4 pot inactive, MrgX1 ag inactive, RGS4 block valid inactive, RGS4 uninduced inactive and M3R basal Ca ctr 16%*.
`Cc1ccc(-c2csc(NC(=O)C3=COCCO3)n2)cc1` gave MrgX1 antagonist inactive, MrgX1 PAM inactive, RGS4 block inactive, RGS4 pot inactive, MrgX1 ag inactive, RGS4 block valid inactive, RGS4 uninduced inactive and M3R basal Ca ctr inactive.
For O=C(O)c1nc(N2CCCCC2)ncc1Cl the results were MrgX1 antagonist inactive, MrgX1 PAM inactive, RGS4 block inactive, RGS4 pot inactive and MrgX1 ag inactive.
COc1ccc(-c2csc(NC3OC(=O)c4c3ccc(OC)c4OC)n2)cc1OC (stereo not drawn) was read as MrgX1 antagonist inactive, MrgX1 PAM inactive, RGS4 block 11*, RGS4 pot inactive, MrgX1 ag inactive, RGS4 block valid 44%*, RGS4 uninduced inactive and M3R basal Ca ctr inactive.
`CCN(CC(=O)Nc1ccc2c(c1)OCCO2)C(=O)C1CC(=O)N(c2ccc(OC)cc2OC)C1` (stereo not drawn) gave MrgX1 antagonist inactive, MrgX1 PAM inactive, RGS4 block inactive, RGS4 pot inactive and MrgX1 ag inactive.
